High-throughput results (PubChem BioAssay)
Ecoli tolC = growth inhibitors of E. coli BW25113 tolC mutant; growth inhibition, % at 10 µM (by protocol); actives 2.2% (n = 65,000); OD615;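 active means growth inhibition at or above a cutoff equal to the mean over every tested compound plus 3 SD, cut at about 60% in these data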;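 further: growth measured after 20 h incubation at 37 °C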
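Assay system: tolC-deleted E. coli BW25113. Medium: kanamycin-containing LB broth (50 µg/mL). Dosing: 10 µM final, single dose. Timing: bacterial growth with compound for 20 h at 37 °C. Detection: A615 absorbance measurement. Read-out basis: growth inhibition in percent.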
CYP2C9 act = activators of human CYP2C9 | P11712 | recombinant CYP2C9, luciferin-H conversion, luminescence; stronger effect = higher value; factor 1 = untreated enzyme, 0 = blocked | activation factor at 5 µM | actives 1.4% (n = 96,000) | AID 1024;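 active means activation factor of 2 or more for CYP2C9 at a 5 µM dose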
Target sequence (P11712 whole entry, looked up): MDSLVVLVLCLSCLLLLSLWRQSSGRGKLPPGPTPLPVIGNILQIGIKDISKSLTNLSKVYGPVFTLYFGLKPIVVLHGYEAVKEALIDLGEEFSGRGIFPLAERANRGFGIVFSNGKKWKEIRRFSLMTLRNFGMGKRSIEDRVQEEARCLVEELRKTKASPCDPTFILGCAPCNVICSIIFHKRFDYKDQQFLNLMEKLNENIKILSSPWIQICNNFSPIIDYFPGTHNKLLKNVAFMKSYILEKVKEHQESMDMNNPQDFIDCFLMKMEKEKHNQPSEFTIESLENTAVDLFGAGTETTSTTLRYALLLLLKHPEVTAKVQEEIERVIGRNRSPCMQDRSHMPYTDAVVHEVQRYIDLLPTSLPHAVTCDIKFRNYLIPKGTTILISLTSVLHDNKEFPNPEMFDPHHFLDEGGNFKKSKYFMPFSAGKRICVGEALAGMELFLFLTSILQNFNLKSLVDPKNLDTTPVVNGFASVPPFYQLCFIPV
CYP2C19 activ = increases human CYP2C19 enzyme activity | recombinant CYP2C19, luciferin-H EGE luminescence; stronger effect = higher value; 0 = fully inhibited enzyme, 1 = untreated enzyme | activation factor at 5 µM | 96,000 tested, under 10 active | AID 1025;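 active means activation factor of at least 2 at 5 µM in the primary screen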
CYP2C19 inh = blocks human cytochrome P450 2C19; P33261; CYP2C19 Supersomes, luciferin-H EGE luminescence, 30 min; inhibition, % at 5 µM; actives 21% (n = 96,000);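 active means CYP2C19 inhibition above a set limit at 5 µM in the primary screen, cut at about 50% in these data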
CYP2C9 inhib = human CYP2C9 inhibition; inhibition, % at 5 µM; P11712; CYP2C9 Supersomes, luciferin-H conversion, luminescence; actives 20% (n = 96,000);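 active means blocking of liver enzyme CYP2C9 beyond about 50% at 5 µM, limit read from the data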
E coli WT exp = E. coli BW25113 growth inhibition, expanded screen; OD600 absorbance; growth inhibition, % at 100 µM; actives 0.15% (n = 98,000); AID 710;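 active means growth inhibition above about 50% at one test dose, limit read from the data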;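 further: growth measured after 20 h incubation at 37 °C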
Hits are given with their value; 0 = inactive; - = no result given. Shown are actives, neighbours in structure and some others; about 29% of the full set was active somewhere.

SMILES | Ecoli tolC | CYP2C9 act | CYP2C19 activ | CYP2C19 inh | CYP2C9 inhib | E coli WT exp
CCCOC(=O)c1ccc(OCC(O)Cn2c(C)nc3ccccc32)cc1 (stereo not drawn) | 0 | 0 | 0 | 0 | 0 | 0
Cc1nc2ccc(NC(=O)NCCCO)cc2s1 | - | 0 | 0 | 0 | 0 | 0
CN(C)C(=O)COC(=O)/C=C/c1ccccc1[N+](=O)[O-] | - | 2.1 | 0 | 0 | 0 | 0
COc1ccc(Nc2nc3c(c(=O)n(C)c(=O)n3C)n2CCO)cc1 | 0 | 0 | 0 | 0 | 59 | 0
COc1cc(N)ccc1Cc1ccc(N)cc1OC | 0 | 0 | 0 | 77.9 | 0 | 0
COC(=O)c1ccccc1NC(=O)N1CCN(C(=O)c2ccco2)CC1 | 0 | 0 | 0 | 52.1 | 0 | 0
CCOC(=O)N1CCN(S(=O)(=O)c2ccc(OCC)c3ccccc23)CC1 | 65 | 0 | 0 | 0 | 0 | 0
CC/C(C)=C1\SC(N2CCOCC2)=NC1=O | - | 0 | 0 | 0 | 0 | 0
Cc1cc(C)n(/N=C\c2c(O)ccc3ccccc23)c(=O)c1C(N)=O | - | 0 | 0 | 0 | 0 | 0
CCS(=O)(=O)N1Cc2ccccc2CC1C(=O)NCC12CC3CC(CC(C3)C1)C2 (stereo not drawn) | - | 0 | 0 | 92 | 68 | 0
O=C(CSc1nc2c(c(=O)n1-c1ccc(Cl)cc1)SCC2)Nc1nccs1 | 0 | 0 | 0 | 0 | 0 | 0
COc1ccccc1NS(=O)(=O)c1ccc(C)c(C(N)=O)c1 | 0 | 0 | 0 | 88 | 0 | 0
COc1ccc(S(=O)(=O)Nc2ccccc2C(=O)OC2CCCN(C)C2)cc1OC (stereo not drawn) | 0 | 0 | 0 | 66 | 0 | 0
COC(=O)C1CCN(C(c2cccs2)c2sc3nc(C)nn3c2O)CC1 (stereo not drawn) | 0 | 0 | 0 | 0 | 0 | -
CCN1CC2=C(OC(N)=C(C#N)C2c2ccccc2)/C(=C\c2ccccc2)C1 (stereo not drawn) | 0 | 0 | 0 | 91 | 66 | 0
O=C(CN1CCN(c2ccc(F)cc2)CC1)N1CCC(Cc2ccccc2)CC1 | 0 | 0 | 0 | 54.4 | 69.3 | 0
O=C(CSc1nnc(CNc2ccc(F)cc2)o1)N1c2ccccc2Sc2ccccc21 | - | 0 | 0 | 0 | 53.4 | 0
CCCOc1ccc(CCN2CCC(=O)NC2=O)cc1C | 0 | 0 | 0 | 0 | 0 | 0
COc1ccc(CCNC(=O)c2oc3ccc(S(=O)(=O)N4CCOCC4)cc3c2C)cc1OC | 0 | 0 | 0 | 0 | 73 | 0
COc1cccc(NC(=O)C(OC(=O)/C=C/c2ccc3c(c2)OCO3)c2ccccc2)c1 (stereo not drawn) | - | 0 | 0 | 0 | 69 | 0
O=C(c1ccccc1NS(=O)(=O)c1ccc(F)cc1)N1CCCC1 | - | 0 | 0 | 0 | 0 | 0
Cn1c(C(=O)N2CCCc3ccccc32)cc2c(=O)n3ccccc3nc21 | 0 | 0 | 0 | 0 | 65 | 0
O=C(CSc1nc(N2CCCCC2)nc(N2CCCCC2)n1)NC1CCCCC1 | 0 | - | - | - | - | -
COc1cc(-c2nn3c(-c4cccnc4)nnc3s2)cc(OC)c1OC | 0 | 0 | 0 | 66 | 0 | 0
O=C(Nc1ncc2c(n1)CC(c1ccco1)CC2=O)c1ccccc1 (stereo not drawn) | 0 | 0 | 0 | 0 | 0 | 0
SMILES | Ecoli tolC | CYP2C9 act | CYP2C19 activ | CYP2C19 inh | CYP2C9 inhib | E coli WT exp
O=C(O)c1cccnc1Nc1cccc(C(F)(F)F)c1 | 0 | - | - | - | - | -
CCOC(=O)C1C(C#N)=C(N)OC(C)=C1c1ccncc1 (stereo not drawn) | 0 | 0 | 0 | 80 | 90 | 0
CCOC(=O)CC(NC(=O)c1ccco1)c1ccc(OC)cc1 (stereo not drawn) | - | 0 | 0 | 0 | 0 | 0
COc1ccccc1-c1cc2nc(C)c(CCC(=O)NC(C)CCc3ccco3)c(C)n2n1 (stereo not drawn) | - | 0 | 0 | 90.0 | 89.0 | 0
Cc1oc2c(c(=O)c1C)C(=O)CC(c1ccccc1)C2 (stereo not drawn) | 0 | 0 | 0 | 0 | 0 | 0
Cn1nc(C(=O)NCc2ccccc2)c2ccccc2c1=O | 0 | 0 | 0 | 58 | 0 | 0
O=C1C2CC=CCC2C(=O)N1c1n[nH]c(Cc2ccccc2)n1 (stereo not drawn) | 0 | 0 | 0 | 0 | 0 | 0
CCn1c(SCC#N)nc2c(c1=O)C1(CCCC1)Cc1ccccc1-2 | 0 | 0 | 0 | 60 | 89 | 0
Cc1cc(NC(=O)CN2C(=O)CC(c3ccco3)Sc3ccccc32)no1 (stereo not drawn) | 0 | - | - | - | - | 0
COc1ccc(N2C(=O)c3ccccc3NC2c2ccc(OC)c(CSc3ccccn3)c2)cc1 (stereo not drawn) | - | 0 | 0 | 0 | 57.8 | 0
CCOC(=O)Cn1c(=NC(=O)CSC(C)=O)sc2ccccc21 | 0 | 0 | 0 | 0 | 81 | 0
CN(CC(=O)Nn1cnnc1)S(=O)(=O)c1ccc(Br)cc1 | - | 0 | 0 | 83 | 0 | 0
O=S(=O)(NC1CCCCC1)c1cccc(-c2nnc(-c3ccccc3)o2)c1 | 0 | 0 | 0 | 0 | 84 | 0
CC(C)C(NS(=O)(=O)c1ccc2c3c(cccc13)C(=O)N2)C(=O)O (stereo not drawn) | 0 | 0 | 0 | 0 | 0 | -
O=C(Nc1ccc(F)cc1)c1sccc1SCc1cccc(C(F)(F)F)c1 | - | 0 | 0 | 0 | 65 | 0
CC1=CC(C)(C)N2C(=O)C3(C(C#N)=C(N)Oc4cc(C)oc(=O)c43)c3cccc1c32 (stereo not drawn) | 0 | 0 | 0 | 0 | 0 | 0
Cc1csc(SCC(=O)Nc2cc(C(C)(C)C)nn2-c2ccccc2)n1 | 0 | 0 | 0 | 70.8 | 79.8 | 0
Cc1cccc(-c2nnc(SCCOc3ccc4c(C)cc(=O)oc4c3)o2)c1 | - | 0 | 0 | 0 | 0 | 0
C=CCn1c(N)c(C(=O)OCC)sc1=S | - | 0 | 0 | 0 | 0 | 0
COc1ccc(C2Nc3ccccc3C(=O)N2c2ccc(C)cc2)cc1Cn1nnc2ccccc21 (stereo not drawn) | - | 0 | 0 | 50.6 | 80.9 | 0
O=S(=O)(CCOc1ccccc1)c1nc2ccccc2[nH]1 | 0 | 0 | 0 | 73 | 0 | 0
CC(C)OC(=O)C1=C(N)N2C(=O)CSC2=C(C(=O)OC(C)C)C1 | - | 0 | 0 | 0 | 0 | 0
C=CCn1c(CNc2ccccc2)nnc1SCC(=O)N/N=C/c1ccccc1O | - | 0 | 0 | 0 | 0 | 0
CCC(C)(C)c1ccc(OCCN2C(=O)NC(C)(C)C2=O)cc1 | - | 0 | 0 | 89.0 | 76.2 | 0
CCOC(=O)C1=C(CC)Nc2ccccc2N=C1NC(=O)Nc1ccccc1OC | 0 | 0 | 0 | 0 | 0 | 0
CCOc1ccc(C(=S)N2CCCC2)cc1 | - | 0 | 0 | 88.9 | 0 | 0
CN(C)c1ccc(-c2nn3c(-c4cccnc4)nnc3s2)cc1 | 0 | 0 | 0 | 0 | 0 | -
C#CCOC(=O)CCC(=O)Nc1cc(OC)nc(OC)n1 | 0 | 0 | 0 | 0 | 0 | 0
O=c1oc(-c2ccccc2F)nc2c1cnn2-c1ccccc1 | - | 0 | 0 | 0 | 0 | 0
CCOC(=O)N1CCc2c(sc3nc4n(c(=O)c23)N=C(C)CS4)C1 | - | 0 | 0 | 0 | 0 | 0
